Here are results for five compounds from publication PMC2761948 (Journal of medicinal chemistry, 2009).

By IC50 is commonly meant the point on the concentration scale where inhibition reaches its midpoint.

In assay [1] the test system is focal adhesion kinase (FAK). The experiment in a line: FAK immunostaining and Western blotting. It counts as cell-based, mouse. To be noted: 1 h; for FAK degradation (Western blotting): 4T1 cells. The gist of the method: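 4T1 cells treated for 1 h with test compound or DMSO. For focal adhesion sites, cells were fixed and immunostained with anti-FAK antibody (2.5 μM test compound, 5 μM comparator). For FAK stability, each agent was given at 5 μM and cell lysates were immunoblotted with anti-FAK monoclonal antibody.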

In assay [2] the test system is MCF-7 breast cancer cells. Put plainly: Adhesion assay, MCF-7 cells to Matrigel-coated surface. As to conditions: at 100 μM. It counts as cell-based, human. In short, it runs like this: (§1)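 Wells coated with 12% (v/v) Matrigel for 1 h at 37 °C, washed with 0.1% BSA-RPMI, then blocked with 0.5% BSA-RPMI for 60 min. Cells were pretreated with test compound for 60 min at 37 °C, seeded at 2 × 10^4 per well, and left to adhere for 30 min. Adherent cells were fixed in formalin, stained with crystal violet and solubilised in 2% SDS; A570 read. Mean ± SD, n = 3.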

For assay [3], the system named is 4T1 cells. Put plainly: F-actin immunostaining. To be noted: 4-h exposure. In kind it is cell-based, mouse. In short, it runs like this:
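Cells grown overnight on coverslips, then exposed to test compound for 4 h in 2% FBS RPMI 1640. They were fixed in 3.7% formaldehyde, permeabilised 1 h (PBS, 0.1% Triton X-100, 0.1% BSA) and stained 30 min with Alexa Fluor 488 phallotoxin, with DAPI counterstain. Confocal imaging (488/543 nm excitation); fluorescence intensity expressed as % of untreated control.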

Assay [4] deals with 4T1 metastatic breast cancer cells. Put plainly: Adhesion assay, 4T1 cells to Matrigel-coated surface. In kind it is cell-based, mouse. As to conditions: read-out: IC50, inhibition of 4T1 cell adhesion.
Assay [5] has as its system 4T1 cells. Put plainly: Migration assay. It counts as cell-based, mouse. The gist of the method: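 Trypsinised 4T1 cells (5 × 10^4) in 0.2% FBS RPMI with test compound were placed in Transwell inserts (12-μm pore polycarbonate) for 30 min at 37 °C. Inserts then moved to wells with 10% FBS RPMI for 24 h. Migrated and non-migrated cells were crystal violet-stained and methanol-solubilised separately; A570 read. Background-corrected % migration normalised to vehicle; mean ± SD, n = 3.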

The subject of assay [6] is SKBR3 breast cancer cells. Put plainly: Adhesion assay, SKBR3 cells to Matrigel-coated surface. In kind it is cell-based, human. As to conditions: at 100 μM. In short, it runs like this:
as §1

With “α-tocopheryl succinate [Compound 1, reference compound]”, the “FAK degradation (Western blotting)” value in assay [1] (5 μM) is “less evident or not appreciable”. The “effect on focal adhesion sites (anti-FAK immunostaining)” value in assay [1] (5 μM, negative control) is reported as “typical punctate pattern”. In addition, in assay [2], the “suppression of MCF-7 cell adhesion” value is listed as “ineffective”. Further, the “effect on actin stress fiber” value in the assay on 4T1 cells [3] (50 μM) was “remained largely intact”. Besides, in assay [4], the IC50 came out at 10 µM. Further, the “inhibition of serum-induced 4T1 cell migration” value (shortened to “inhibition”) with 4T1 cells [5] (at 50 μM) is reported as “little effect”. The “suppression of SKBR3 cell adhesion” value in assay [6] was “ineffective”.
In the case of `Cc1c(C)c2c(c(C)c1OCC(=O)O)CC[C@](C)(/C=C/CC(C)CCCC(C)C)O2` (stereo partly shown) [Compound 5, [2-(4,8-Dimethyl-non-1-enyl)-2,5,7,8-tetramethyl-chroman-6-yloxy]-acetic acid], in assay [1] (2.5 μM), the “effect on focal adhesion sites (anti-FAK immunostaining)” value is on record as “loss of focal adhesion sites”. Moreover, the “FAK degradation (Western blotting)” value in assay [1] (5 μM) is reported as “induced FAK degradation”. Also, the “effect on actin stress fiber and lamellipodia formation” value with 4T1 cells [3] (5 μM) is “rapid dissolution of stress fiber and impairment of lamellipodia formation”. Also, the “inhibition” value in the assay on 4T1 cells [5] (at 5 μM) is recorded as “effective in inhibiting cell migration”.
Consider `Cc1c(C)c2c(c(C)c1OC(=O)CCC(=O)O)CC[C@](C)(/C=C/CC(C)CCCC(C)C)O2` (stereo partly shown) [Compound 4, Succinic acid mono-[2-(4,8-dimethyl-non-1-enyl)-2,5,7,8-tetramethyl-chroman-6-yl] ester], for which the “inhibition” value in the assay on 4T1 cells [5] (at 5 μM) is “effective in inhibiting cell migration”.
As for `Cc1c(C)c2c(c(C)c1OCC(=O)O)CC[C@](C)(CCCC(C)CCCC(C)C)O2` (stereo partly shown) [Compound 6, [2-(4,8-Dimethyl-nonyl)-2,5,7,8-tetramethyl-chroman-6-yloxy]-acetic acid], the “effect on actin stress fiber and lamellipodia formation” value in the assay on 4T1 cells [3] (10 μM) is “rapid dissolution of stress fiber and impairment of lamellipodia formation”. Moreover, the “inhibition” value with 4T1 cells [5] (at 5 μM) is “effective in inhibiting cell migration”.
As for `Cc1c(C)c2c(c(C)c1OC(=O)CCC(=O)O)CC[C@](C)(CCCC(C)CCCC(C)C)O2` (stereo partly shown) [Compound 2], the “FAK degradation (Western blotting)” value in assay [1] (5 μM) is listed as “less evident or not appreciable”. Further, the “inhibition” value with 4T1 cells [5] (at 5 μM) is recorded as “little effect”.
